According to the RNAGym collection of RNA variant scans (doi:10.1126/science.aae0568):
Fewer inactive variants are shown than the library holds.

B1: tRNA (parent)
chain: GUUCCGUUGGCGUAAUGGUAACGCGUCUCCCUCCUAAGGAGAAGACUGCGGGUUCGAGUCCCGUACGGAACG

Variants of: B1
Test: yeast fitness relative to wild type (ratio to wild type); higher = fitter; tRNA-Arg(CCU), competitive growth, 37 C, YPD
Procedure, shortened: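 A pool of Saccharomyces cerevisiae strains, each with a tRNA-Arg(CCU) gene variant at the native genomic locus, was competed in YPD at 37°C for 24 hours across six parallel replicates. The variants had been chemically synthesised at a 3% per-site mutation rate over 69 sites, and gene amplicons before and after competition were read by 100-nucleotide paired-end sequencing. Darwinian fitness relative to wild type rested on changes in genotype frequencies. Genotypes required ≥ 100 starting reads, and estimates < 0.5 were set to 0.5.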

First: GUUCCGUUGGCGUAUUGCUAACGCGUCUGCCUCCUAAGGAGAAGACUGCGGGUUCGAGUCCCGAACGGCACG [A15U G18C C29G U64A A69C]
Second: GUUCCGUUGGCGUAUUGGUAACACGUCUCCCUCCUAAGGAGAAGACUGCGGGUUCGAGUCCCGUACGCAACG [A15U G23A G68C]
The yeast fitness of the first is higher: 0.598 for the first, at most 0.5 for the second.

First: GUUCCGUUGGCGUAUUGGUAACCCGUCUUCCUCCUAAGGAGAAGACUGCAGGUUCGAGUCCCGUACGGAACG [A15U G23C C29U G50A]
Second: GUUCCGUUGGCGUAUGGGUAACGCGUCUCCCUCCUAAGAAGAAGACUGCGGGUUCGAGUGCCGUACGGAGCG [A15U U16G G39A C60G A70G]
The yeast fitness of the first is higher: 0.616 for the first, at most 0.5 for the second.

GUUCCGUUGGCGUAUUGGUAACGCGUCUCCCUCCUAACAAGACGACUGCGGGUUCGAGUCCCGUACGGAACG [A15U G38C G39A A43C] and GUUCCGUUGGCGUAUUGGUAACUGGUCUCCCUCCUAAGGAGAAGACUGCGGGUUCGAGUCCCGUACGGAACG [A15U G23U C24G] cannot be ordered by yeast fitness: at most 0.5 for the first, at most 0.5 for the second.

GUUCCGUUGGCGUAUUGGUAACGCCUCUCCCUCCUAAGGAGAAGACUGCGGGUUCGGGUCCCGUACGGAACG [A15U G25C A57G] and GUUCCGUUGGCGUAUUGGCAACGCGUCUCCUUCCUAAGGCGAAGACUGCGGGUUCGAGUCCCGUACGGAACG [A15U U19C C31U A40C] cannot be ordered by yeast fitness: at most 0.5 for the first, at most 0.5 for the second.

First: GUUCCGUUGGCGUAUUGGUAACGCAUCUCCCUCCUUAGGAGAAGACUGCGGGUUCGAGUCCCGUACGGAACG [A15U G25A A36U]
Second: GUUCCGUUGGCGUAUUGGAAACGAGUCUCCCUCCUAAGGAGAAGACUGCGGGUUCGAGUCCCGUACGGAACG [A15U U19A C24A]
The yeast fitness of the first is lower: 0.586 for the first, 0.641 for the second.

GUUCCGUUGGCGUAUUGGUAACGCGUCUCCCUCCUAAGAAGAAGACUGCGGGUUCGGGUCCCGUACGGAACG [A15U G39A A57G] and GUUCCGUUGGCGUAUUGGUAACGCGUCUCCCUCCUAACGAGACGACUGCGGGUUCGAGUCCCGUACGGAACG [A15U G38C A43C] cannot be ordered by yeast fitness: at most 0.5 for the first, at most 0.5 for the second.

GUUCCGUUGGCGUAUUGGUAACCCGUCUCCCUCGUAAGGAGAAGACUGCGGGUUGGAGUCCCGUACGGAACG [A15U G23C C34G C55G] and GUUCCGUUGGCGUAUUGGUAACGCGUCUCCCUCCUAAAGCGAAGACUGCGGGUUCGAGUCCCGUACGGAACG [A15U G38A A40C] cannot be ordered by yeast fitness: at most 0.5 for the first, at most 0.5 for the second.

GUUCCGUUGGCGUAUUGGUAACCCGUCUCCCUCCUAAGGAAAAGACUGAGGGUUCGAGUCCCGUACGGAACG [A15U G23C G41A C49A] and GUUCCGUUGGCGUAUUGGAGACGCGUCUCCCUCCUAAGGUGAUGACUGCGGGUUCGAGUGCUGUACGCAACG [A15U U19A A20G A40U A43U C60G C62U G68C] cannot be ordered by yeast fitness: at most 0.5 for the first, at most 0.5 for the second.

Compared with GUUCCGUUGGCGUAUUGGAAACGCGUCUCCCUCCUUAGGAGAAGACUGCGGGUACGAGUCCCGUACGGAACG [A15U U19A A36U U54A], GUUCCGUUGGCGUAUUGCUAACGCGUCUGCCUCCUAAGGAGAAGACUGCGGGUUCGAGUCCCGUACGGAACG [A15U G18C C29G] is higher in yeast fitness: at most 0.5 for the first, 0.571 for the second.

Compared with GUUCCGUUGGCGUAUUGGUAACACGUCUCCCUCCUAAGGCGAAGACUGCGGGUUCGGGUCUCGUCCGGAACG [A15U G23A A40C A57G C61U A65C], GUUCCGUUGGCGUAUUGGCAACGCGUCUCCUUCCUAAGGCGAAGACUGCGGGUUCGUGUCCCGUACGGAACG [A15U U19C C31U A40C A57U] is lower in yeast fitness: 0.629 for the first, at most 0.5 for the second.

Going from GUUCCGUUGGCGUAUUGGUAACGCGUCUCCCUCCUAAGGAGAACACUGCGGGUUCGAGUCCCGUACGCAACG [A15U G44C G68C] to GUUCCGUUGGCGUAUUGGUAACGCAUCUCCCUCCUAAGGAGAACACUGCGGGUUCGAGUCCCGUACUGAACG [A15U G25A G44C G67U], the yeast fitness rises from at most 0.5 to 0.522.

Compared with GUUCCGUUGGCGUAUAGGUAACGCGUGUCCCUCCUAAGGAGAAGACUGCGGGUUUGAGUCCUGUACCGAACG [A15U U16A C27G C55U C62U G67C], GUUCCGUUGGCGUAUUGGUAACGCGUCUCCCUCCUAAGGAGAAGACUCCGGGUUCGAGUCCCGUACGGAACG [A15U G48C] is higher in yeast fitness: at most 0.5 for the first, 0.669 for the second.

Going from GUUCCGUUGGCGUAUUGGUAACGCGUCUCCCUCCUAAGCAGAAGACUGCGGGUUCGAGUCCCGUACGGAACG [A15U G39C] to GUUCCGUUGGCGUAUUGGUAACGCGUCUCCCUCCUAAGGAGAAGACUGCGGGUUCCAGUCCCGUACGGAACG [A15U G56C], the yeast fitness falls from 0.597 to 0.549.

Compared with GUUCCGUUGGCGUAUUGGUAACGCGUCUCCCUCCUAAGGAGAAGACUGCGGGUUCUAGUCCCGUACGGAACG [A15U G56U], GUUCCGUUGGCGUAUUGGUAACGCGUCUCCCUCCUAAAGAGAAGACUGCGGGUUCGAGUCCCGUACGGAACG [A15U G38A] is lower in yeast fitness: 0.657 for the first, 0.635 for the second.

GUUCCGUUGGCGUAUUGGUAACGCGUCUCCCUCCUAACGAGAAGACUGCGCGUUCGAGUCCCGUACGGACCG [A15U G38C G51C A70C] and GUUCCGUUGGCGUAUUGGUAACGCGUCUCCCUCCUAAGGAGAAGACUGCCGGUCCGAGUCCCGUACGGAACG [A15U G50C U54C] cannot be ordered by yeast fitness: at most 0.5 for the first, at most 0.5 for the second.

First: GUUCCGUUGGCGUAUUGGUAACGCAUCUCCCUCCUAAGGAGAAGACUGCGGGUUCGAGUCCCGUACGAAACG [A15U G25A G68A]
Second: GUUCCGUUGGCGUAUUGGUAACGCGUCUCCCUCCUAACAAGACGACUGCGGGUCCGAGUGCCGUCCGGAACG [A15U G38C G39A A43C U54C C60G A65C]
The yeast fitness of the first is higher: 0.698 for the first, at most 0.5 for the second.

First: GUUCCGUUGGCGUAUUGGUAACCCGUCGCCCCCCUUAAGAGAAGACUGCGGGUUAGAGUCCCGUACGGAACG [A15U G23C U28G U32C A36U G38A C55A]
Second: GUUCCGUUGGCGUAUUGGUAACGCGACUCCCUCCUAAGGAGAAGACUGCGGGUUCGAGUCCCGUACGGAACG [A15U U26A]
The yeast fitness of the first is higher: 0.689 for the first, 0.666 for the second.

GUUCCGUUGGCGUAUUGGUAACCCGUCUCCCUACUAAGGAGAAGACUGCGGGUUCGAGUCCCCUACGUAACG [A15U G23C C33A G63C G68U] and GUUCCGUUGGCGUAUUGGUAACCCGUCUCCCUCCUAAGGAGAAGUCUGCGGGUUCGAGUCCAGUACGGAACG [A15U G23C A45U C62A] cannot be ordered by yeast fitness: at most 0.5 for the first, at most 0.5 for the second.

Work on GUUCCGUUGGCGUAUUGGUAACGCGUCUCCCUCCUAAGGAGAAGACUGCGGGUUCGAGUCCCGUACGAAACG [A15U G68A] yielded a yeast fitness of 0.62.
